What all share (format): cell-based
Assay [1] has as its target von Hippel-Lindau disease tumor suppressor/WD repeat-containing protein 5 (Homo sapiens, UniProt P61964+P40337). In words: PROTAC activity at human VHL/human WDR5 wild type expressed in HEK293T cells assessed as degradation of WDR5 protein incubated for 3 days by Western blotting analysis. As to conditions: time 3.0 day. The essentials:
(§1)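 HEK293T cells were lentivirally transduced with doxycycline-inducible (1 μg/mL) 3×FLAG WDR5 wild type, K32R or K296R and selected with puromycin for 4 days. The stable lines were treated with a concentration series for 72 h. Lysates were run on 4–12% SDS-PAGE and immunoblotted for WDR5 with a vinculin loading control, with at least two independent experiments.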

Assay [2] concerns von Hippel-Lindau disease tumor suppressor/WD repeat-containing protein 5 (Homo sapiens), P61964+P40337 [K32R]. Description: PROTAC activity at human VHL/human WDR5 K32R mutant expressed in HEK293T cells assessed as degradation of WDR5 protein at 0.25 to 5 uM incubated for 3 days by Western blotting analysis. As to conditions: dose 0.25-5 µM, time 3.0 day. The essentials:
as §1

Assay [3] has as its system von Hippel-Lindau disease tumor suppressor/WD repeat-containing protein 5 (Homo sapiens), P61964+P40337 [K296R]. In words: PROTAC activity at human VHL/human WDR5 K296R mutant expressed in HEK293T cells assessed as degradation of WDR5 protein at 0.25 to 5 uM incubated for 3 days by Western blotting analysis. To be noted: dose 0.25-5 µM, time 3.0 day. The procedure, abridged:
as §1

For assay [4], the target named is T1, Cereblon/Ikaros (Homo sapiens) (UniProt Q96SW2+Q13422). Description: PROTAC activity at CRBN/IKZF1 in human MV4-11 cells assessed as degradation of IKZF1 protein at 0.01 to 5 uM incubated for 18 hrs by Western blotting analysis. As to conditions: dose 0.01-5 µM. The essentials: (§2)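 MV4;11 cells (RPMI 1640, 10% FBS) and MIA PaCa-2 cells (DMEM, 10% FBS) treated with DMSO or compound for 18 h. Whole-cell lysates immunoblotted for WDR5, IKZF1 (MV4;11 only) and LIMD1 (MV4;11 only), with tubulin as loading control and fluorescent secondary antibodies. Representative of at least two independent experiments.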

Assay [5] has as its target T2, Protein cereblon/WD repeat-containing protein 5 (Homo sapiens) (UniProt P61964+Q96SW2). Description: PROTAC activity at CRBN/WDR5 in human MV4-11 cells assessed as degradation of WDR5 protein at 0.01 to 5 uM incubated for 18 hrs by Western blotting analysis. To be noted: dose 0.01-5 µM. The procedure, abridged: as §2
In assay [6] the target is T2, Protein cereblon/WD repeat-containing protein 5 (Homo sapiens). In words: PROTAC activity at CRBN/WDR5 in human MIA PaCa-2 cells assessed as degradation of WDR5 protein at 0.01 to 5 uM incubated for 18 hrs by Western blotting analysis. As to conditions: dose 0.01-5 µM. The procedure, abridged:
as §2

Assay [7] addresses T1, Cereblon/Ikaros (Homo sapiens). In words: PROTAC activity at CRBN/IKZF1 in human MV4-11 cells assessed as degradation of IKZF1 protein at 2 uM incubated for 18 hrs by Western blotting analysis. The essentials: as §2
The target in assay [8] is T2, Protein cereblon/WD repeat-containing protein 5 (Homo sapiens). In words: PROTAC activity at CRBN/WDR5 in human MV4-11 cells assessed as degradation of WDR5 protein at 0.5 uM incubated for 18 hrs by Western blotting analysis. The essentials: as §2
The target of assay [9] is T3, Protein cereblon/LIM domain-containing protein 1 (Homo sapiens) (UniProt Q96SW2+Q9UGP4). Description: PROTAC activity at CRBN/LIMD1 in human MV4-11 cells assessed as degradation of IKZF1 protein at 0.5 uM incubated for 18 hrs by Western blotting analysis. The essentials: as §2
T3 sequence (Q96SW2 whole entry, looked up, the tested form may be a part): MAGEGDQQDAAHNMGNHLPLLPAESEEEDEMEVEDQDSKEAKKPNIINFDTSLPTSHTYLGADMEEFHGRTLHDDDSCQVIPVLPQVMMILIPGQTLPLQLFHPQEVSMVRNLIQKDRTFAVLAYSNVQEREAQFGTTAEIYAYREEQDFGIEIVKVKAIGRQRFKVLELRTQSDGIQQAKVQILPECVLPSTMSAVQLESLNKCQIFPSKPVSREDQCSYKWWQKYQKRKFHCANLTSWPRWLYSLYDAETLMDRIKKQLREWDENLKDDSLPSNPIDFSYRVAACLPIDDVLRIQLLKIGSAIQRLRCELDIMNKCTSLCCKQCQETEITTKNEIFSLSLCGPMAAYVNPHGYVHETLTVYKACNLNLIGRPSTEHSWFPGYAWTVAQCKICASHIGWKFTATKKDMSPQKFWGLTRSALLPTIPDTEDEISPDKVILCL
T3 sequence (Q9UGP4 whole entry, looked up, the tested form may be a part): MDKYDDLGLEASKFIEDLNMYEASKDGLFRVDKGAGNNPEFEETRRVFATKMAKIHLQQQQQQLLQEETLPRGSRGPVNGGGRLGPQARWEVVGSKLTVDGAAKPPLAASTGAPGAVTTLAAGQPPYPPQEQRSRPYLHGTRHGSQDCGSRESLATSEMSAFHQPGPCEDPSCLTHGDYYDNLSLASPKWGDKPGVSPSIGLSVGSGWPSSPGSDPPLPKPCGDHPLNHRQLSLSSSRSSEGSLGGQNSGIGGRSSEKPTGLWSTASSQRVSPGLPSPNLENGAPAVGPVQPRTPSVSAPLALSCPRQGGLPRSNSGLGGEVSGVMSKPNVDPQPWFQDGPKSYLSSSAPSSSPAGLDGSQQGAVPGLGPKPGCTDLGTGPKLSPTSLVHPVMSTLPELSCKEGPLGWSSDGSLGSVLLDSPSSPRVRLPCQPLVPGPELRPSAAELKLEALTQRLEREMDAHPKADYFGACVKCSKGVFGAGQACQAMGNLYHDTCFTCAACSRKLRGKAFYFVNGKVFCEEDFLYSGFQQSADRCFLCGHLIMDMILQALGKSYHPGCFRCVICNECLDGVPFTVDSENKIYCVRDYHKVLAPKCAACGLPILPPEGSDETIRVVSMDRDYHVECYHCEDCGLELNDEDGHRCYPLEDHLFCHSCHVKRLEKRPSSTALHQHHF
Assay [10] has as its target T3, Protein cereblon/LIM domain-containing protein 1 (Homo sapiens). Description: PROTAC activity at CRBN/LIMD1 in human MV4-11 cells assessed as degradation of IKZF1 protein at 2 uM incubated for 18 hrs by Western blotting analysis. The essentials: as §2
Assay [11] concerns the target T1, Cereblon/Ikaros (Homo sapiens). Description: PROTAC activity at CRBN/IKZF1 in human MV4-11 cells assessed as degradation of IKZF1 protein at 0.5 uM incubated for 18 hrs by Western blotting analysis. The procedure, abridged: as §2
Assay [12] has as its target T2, Protein cereblon/WD repeat-containing protein 5 (Homo sapiens). Description: PROTAC activity at CRBN/WDR5 in human MV4-11 cells assessed as degradation of WDR5 protein at 2 uM incubated for 18 hrs by Western blotting analysis. The essentials:
as §2

Calls of active or inactive are those of the source. The rule behind the calls is not given here.

As to `Cc1ncsc1-c1ccc([C@H](C)NC(=O)[C@@H]2C[C@@H](O)CN2C(=O)[C@@H](NC(=O)CNC(=O)c2ccc(F)c(-c3ccc(N4C[C@@H](C)N(C)[C@@H](C)C4)c(NC(=O)c4c[nH]c(=O)cc4C(F)(F)F)c3)c2)C(C)(C)C)cc1`, the Activity result in [1] was “Dose-Dependent Effect”. Also, the result in [2] was Active. In assay [3], the result was inactive.

As to `C[C@@H]1CN(c2ccc(-c3cc(C(=O)NCCCCCCCNC(=O)COc4cccc5c4C(=O)N(C4CCC(=O)NC4=O)C5=O)ccc3F)cc2NC(=O)c2c[nH]c(=O)cc2C(F)(F)F)C[C@H](C)N1C` (stereo partly specified), in [4], the outcome was inactive. In addition, the result in assay [5] and in assay [6] was Active.

Regarding `CN1CCN(c2ccc(-c3cccc(CN4CCN(CCNC(=O)CCCCNC(=O)COc5cccc6c5C(=O)N(C5CCC(=O)NC5=O)C6=O)CC4)c3)cc2NC(=O)c2c[nH]c(=O)cc2C(F)(F)F)CC1` (stereo unspecified), the outcome in [7], in assay [9], in [10] and in assay [11] was inactive. The result in [8] and in assay [12] was Active.

Regarding `CN1CCN(c2ccc(-c3cccc(CN4CCN(CCNC(=O)CCCCCCCNC(=O)COc5cccc6c5C(=O)N(C5CCC(=O)NC5=O)C6=O)CC4)c3)cc2NC(=O)c2c[nH]c(=O)cc2C(F)(F)F)CC1` (stereo unspecified), the result in [7], in assay [9], in assay [10], in assay [11] and in assay [4] was inactive. Moreover, the outcome in [8], in [5], in assay [6] and in assay [12] was Active.

For the origin of these results see ChEMBL document CHEMBL5375970, “Discovery of Potent and Selective WDR5 Proteolysis Targeting Chimeras as Potential Therapeutics for Pancreatic Cancer” (J Med Chem, 2023).
